Data: ChEMBL document CHEMBL4043205, “Picomolar inhibition of β-galactosidase (bovine liver) attributed to loop closure” (Bioorg Med Chem, 2017)
Active and inactive are the calls of the source. No cut-off for these calls is given here.

How the values were obtained:
[1] = target: T1, Beta-galactosidase (Bos taurus, UniProt Q58D55); assay: Inhibition of bovine liver beta-galactosidase using 4-nitrophenyl-beta-D-galactopyranoside substrate measured over 240 mins at 10 mins intervals by UV/Vis spectroscopy
T1 sequence (Q58D55 whole entry): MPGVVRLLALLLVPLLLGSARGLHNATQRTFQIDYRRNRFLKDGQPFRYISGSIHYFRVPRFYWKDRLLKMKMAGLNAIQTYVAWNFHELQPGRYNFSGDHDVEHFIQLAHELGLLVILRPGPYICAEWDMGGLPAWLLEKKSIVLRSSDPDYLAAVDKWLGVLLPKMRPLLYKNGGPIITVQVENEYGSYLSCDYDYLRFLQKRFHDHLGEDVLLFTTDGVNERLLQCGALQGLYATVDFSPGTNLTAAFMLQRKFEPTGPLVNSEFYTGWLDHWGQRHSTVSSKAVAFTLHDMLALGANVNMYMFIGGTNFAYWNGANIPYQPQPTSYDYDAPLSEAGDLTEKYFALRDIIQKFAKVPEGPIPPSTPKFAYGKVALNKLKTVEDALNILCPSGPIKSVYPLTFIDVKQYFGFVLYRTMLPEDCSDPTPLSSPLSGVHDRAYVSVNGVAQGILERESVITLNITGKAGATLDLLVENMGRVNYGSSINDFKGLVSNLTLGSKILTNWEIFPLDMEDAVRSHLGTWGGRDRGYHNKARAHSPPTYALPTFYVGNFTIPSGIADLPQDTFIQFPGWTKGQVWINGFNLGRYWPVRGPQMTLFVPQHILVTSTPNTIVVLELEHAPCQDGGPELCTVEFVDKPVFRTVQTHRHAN
Summary of the method: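 Bovine liver enzyme in 5 mM HEPES pH 7.50; 4-nitrophenyl-β-D-galactopyranoside mixed with 11 inhibitor dilutions (stocks 0.005–200 μM), equilibrated 30 °C 30 min, then enzyme added. Absorbance at 405 nm followed 240 min; final reads converted to percent inhibition against buffer control, plotted versus log inhibitor concentration; duplicates.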

[2] = target: T2, Beta-galactosidase (Bos taurus) (UniProt Q58D55); assay: Competitive inhibition of bovine liver beta-galactosidase using 4-nitrophenyl-beta-D-galactopyranoside substrate measured over 240 mins at 10 mins intervals by UV/Vis spectroscopy based Lineweaver-Burk plot
T2 sequence (whole entry): T1 sequence (Q58D55 whole entry)

[3] = Inhibition of Aspergillus oryzae beta-galactosidase using 2-chloro-4-nitrophenyl b-dgalactopyranoside substrate relative to control
[4] = tested on: Aspergillus oryzae; assay: Inhibition of Aspergillus oryzae beta-galactosidase using 2-chloro-4-nitrophenyl b-dgalactopyranoside substrate by Eddie-Hofstee plot
[5] = target: T2, Beta-galactosidase (Bos taurus); assay: Competitive inhibition of bovine liver beta-galactosidase using 4-nitrophenyl-beta-D-galactopyranoside substrate measured over 240 mins at 10 mins intervals by UV/Vis spectroscopy based Eddie-Hofstee plot
[6] = tested on: Aspergillus oryzae; assay: Inhibition of Aspergillus oryzae beta-galactosidase using 2-chloro-4-nitrophenyl b-dgalactopyranoside substrate by Lineweaver-Burk plot
[7] = Inhibition of Aspergillus oryzae beta-galactosidase using 2-chloro-4-nitrophenyl b-dgalactopyranoside substrate
[8] = target: T1, Beta-galactosidase; assay: Inhibition of bovine liver beta-galactosidase pre-incubated for 30 mins with 4-nitrophenyl-beta-D-galactopyranoside substrate before enzyme addition measured over 45 mins at 27 secs intervals by UV/Vis based spectroscopy
Summary of the method: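 Bovine liver enzyme (stock aliquot thawed, diluted in 5 mM HEPES, kept on ice). Varied 4-nitrophenyl-β-D-galactopyranoside with fixed inhibitor, pH 7.50 HEPES, equilibrated 30 °C 30 min before enzyme; 405 nm read for 45 min. Initial rates via ε 13,300 M−1 cm−1, fitted Michaelis-Menten at ≥2 inhibitor levels; competitive Ki from K′m = Km(1+[I]/Ki); duplicates, Lineweaver-Burk check.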

Row | SMILES | IC50 [1] [nM] | Inhibition mode (qualitative, Lineweaver-Burk) [2] | IC50 [3] [nM] | inhibition activity (qualitative) [4] | competitive inhibition (qualitative call) [5] | inhibition activity [6] | Ki [7] [nM] | Ki [8] [nM]
1 | Cc1cccc(C/N=C2\N[C@H](CO)[C@H](O)[C@H](O)[C@H]2O)c1 | 16.2 | Active | 131 | Active | Active | Active | 29.4 | 0.11
2 | OC[C@H]1N/C(=N\C2CC2)[C@H](O)[C@@H](O)[C@H]1O | > 1000 | Active | 369 | Active | Active | Active | 31.9 | 0.32
3 | CC(C)(C)c1ccc(C/N=C2\N[C@H](CO)[C@H](O)[C@H](O)[C@H]2O)cc1 | 412 | Active | 122 | Active | Active | Active | 20.6 | 0.11
4 | Cc1ccc(C/N=C2\N[C@H](CO)[C@H](O)[C@H](O)[C@H]2O)cc1 | 57.6 | Active | 36 | Active | Active | Active | 8 | 0.07
5 | OC[C@H]1N/C(=N\Cc2ccc(F)cc2)[C@H](O)[C@@H](O)[C@H]1O | 9.1 | Active | 331 | Active | Active | Active | 10.1 | 0.19
6 | OC[C@H]1N/C(=N\Cc2ccccc2F)[C@H](O)[C@@H](O)[C@H]1O | 43.1 | Active | 117 | Active | Active | Active | 16.1 | 0.23
7 | Cc1ccc(CNC2=N[C@H](CO)[C@H](O)[C@H](O)C2)cc1 | 850 | Active | 33300 | Active | Active | Active | 2400 | 0.6
8 | O=C1N[C@H](CO)[C@H](O)[C@H](O)[C@H]1O | 8700 | Active | > 50000 | Active | Active | Active | 615 | 2700
9 | OC[C@H]1N/C(=N\CC2CC2)[C@H](O)[C@@H](O)[C@H]1O | > 1400 | Active | 36 | Active | Active | Active | 9.5 | 0.39
10 | OC[C@H]1N/C(=N\Cc2ccc(C(F)(F)F)cc2)[C@H](O)[C@@H](O)[C@H]1O | 15.2 | Active | 122 | Active | Active | Active | 15.7 | 0.16
11 | CCCCCCC/N=C1\N[C@H](CO)[C@H](O)[C@H](O)[C@H]1O | 24.1 | Active | 107 | Active | Active | Active | 10.8 | 0.11
12 | COc1ccc(C/N=C2\N[C@H](CO)[C@H](O)[C@H](O)[C@H]2O)cc1 | 26.2 | Active | 150 | Active | Active | Active | 17.1 | 0.12
13 | Cc1ccccc1C/N=C1\N[C@H](CO)[C@H](O)[C@H](O)[C@H]1O | 118 | Active | 623 | Active | Active | Active | 23.6 | 0.2
14 | CO[C@@H]1[C@H](O)[C@@H](O)C(NCc2ccc(C)cc2)=N[C@@H]1CO | 9200 | Active | 40700 | Active | Active | Active | 1400 | 840
15 | OC[C@H]1N/C(=N\CC2CCCCC2)[C@H](O)[C@@H](O)[C@H]1O | 11.6 | Active | 22 | Active | Active | Active | 11.3 | 0.08
16 | CCC/N=C1\N[C@H](CO)[C@H](O)[C@H](O)[C@H]1O | 1030 | Active | 226 | Active | Active | Active | 149 | 0.32
17 | OC[C@H]1N/C(=N\CCCc2ccccc2)[C@H](O)[C@@H](O)[C@H]1O | 41.3 | Active | 36 | Active | Active | Active | 8.6 | 0.06
18 | OC[C@H]1N/C(=N\CC2CCCCCC2)[C@H](O)[C@@H](O)[C@H]1O | 45.4 | Active | 36 | Active | Active | Active | 6.3 | 0.16
19 | CCCCC(CC)CNC1=N[C@H](CO)[C@H](O)[C@H](O)[C@H]1O (stereo partly specified) | 21.6 | Active | 36 | Active | Active | Active | 7.8 | 0.18
20 | CCCCCCCCCCCNC1=N[C@H](CO)[C@H](O)[C@H](O)[C@H]1O | 42.7 | Active | 33.5 | Active | Active | Active | 48.4 | 0.24
21 | OC[C@H]1N/C(=N\C2CCCCC2)[C@H](O)[C@@H](O)[C@H]1O | > 1000 | Active | 4870 | Active | Active | Active | 602 | 2.34
22 | OC[C@H]1N/C(=N\Cc2cccc(F)c2)[C@H](O)[C@@H](O)[C@H]1O | 9.4 | Active | 115 | Active | Active | Active | 20.3 | 0.13
